High-throughput results from PubChem.
M1 antag = antagonists of rat M1 muscarinic receptor | B-score at 10 µM | 64,000 tested, 3.4% active | CHO-M1 cells, Fluo-4 calcium, ACh EC80 antagonist mode; active compounds read low | AID 628 | P08482;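 active means calcium fluorescence response, raw or row-and-column corrected B-score, differing from the plate sample mean either way at a set confidence level, mostly lower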
M1 agonist = agonists of M1 muscarinic receptor | CHO-M1 cells, Fluo-4 calcium fluorescence, agonist mode; active compounds read high | B-score at 10 µM | 64,000 tested, 3% active;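 active means fluorescence rise, raw or as B-score row- and column-corrected plate score, outside the 99.7% band of its plate's samples, either direction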
TNAP act DEA = human TNAP activation, intermediate phosphate acceptor. activation factor at 20 µM. purified TNAP, CDP-star luminescence, 100 mM DEA, 30 min; active compounds read high; scale: 0 levamisole-inhibited, 1 vehicle-only enzyme. 64,000 tested, under 10 active. AID 813;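 active means activation factor of at least 2 at 20 µM, relative to controls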
Target sequence (P05186 whole entry, looked up): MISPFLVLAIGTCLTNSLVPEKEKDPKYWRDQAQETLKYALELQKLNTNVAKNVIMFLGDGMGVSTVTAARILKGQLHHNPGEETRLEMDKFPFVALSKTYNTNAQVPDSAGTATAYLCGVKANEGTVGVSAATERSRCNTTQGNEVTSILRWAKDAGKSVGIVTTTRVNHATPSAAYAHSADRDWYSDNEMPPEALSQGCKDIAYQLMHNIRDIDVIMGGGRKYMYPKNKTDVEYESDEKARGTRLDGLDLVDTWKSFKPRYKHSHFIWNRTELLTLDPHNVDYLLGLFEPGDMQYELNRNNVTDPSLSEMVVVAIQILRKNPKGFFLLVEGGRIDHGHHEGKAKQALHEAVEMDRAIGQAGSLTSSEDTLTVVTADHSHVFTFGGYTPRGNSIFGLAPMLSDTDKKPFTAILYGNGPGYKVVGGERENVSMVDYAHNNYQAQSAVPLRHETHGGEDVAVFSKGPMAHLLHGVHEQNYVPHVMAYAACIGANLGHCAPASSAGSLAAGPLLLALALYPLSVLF
S1P1 ag pot = agonists and agonism potentiators of human S1P1 receptor | activation, % at 9.5 µM | S1P1 CRE-bla cells, forskolin, beta-lactamase FRET, potentiator mode; S1P1 agonist co-added at EC20, 2 nM; 100% = saturating reference agonist, 0% = basal | P21453 | 56,000 tested, 0.57% active;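 active means activation above a cutoff set at the mean activation of all tested compounds plus 3 SD, cut at about 54% in these data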;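 further: forskolin at 4 µM as EC80 and the EC20 agonist is SEW2871; 100% = SEW2871 at its EC100 plus forskolin at EC80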
D1 mod = D1 dopamine receptor (human) allosteric modulation. HEK293 D1, CRE-luciferase, dopamine EC30 potentiation; actives deviate in either direction. B-score at 10 µM. 58,000 tested, 5.9% active. AID 641;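 active means luminescence count or its row- and column-corrected plate score outside the 99.7% band of the plate's sample wells, on either side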
S1P3 agonist = activates the human S1P3 receptor. 60,000 tested, 0.1% active. Q99500. S1P3 NFAT-BLA reporter cells, agonism, FRET ratio; relative to 1 µM S1P, basal subtracted. activation, % at 4.5 µM. AID 373;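 active means activation above the screen-wide mean plus 3 SD, cut at about 4.5% in these data, passing the limit was not always enough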
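Benchmarks: high control 1 µM S1P / System: stable CHO line with human S1P3, Gα16, NFAT-BLA reporter / Dosing: single compound concentration, 4.5 µM final / Timing: 4 h compound at 37 °C, 2 h substrate at RT / Measured by: FRET β-lactamase substrate fluorescence, excitation 405 nm, 460/535 nm emission ratio, background-subtracted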
M1 antag conf = M1 muscarinic receptor (rat) antagonism, confirmed | shares compounds with M1 antag | CHO-M1 cells, Fluo-4 calcium, ACh EC80 antagonism; active compounds read low | calcium response (max-min fluorescence) at 10 µM | 1,700 tested, 43% active | AID 677;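 active means calcium response below the same-plate mean of wells given acetylcholine alone at its 80%-effect dose, minus 3 SD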;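 further: raw fluorescence intensity difference in arbitrary instrument units and not normalized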
mGluR4 antag = mGluR4 (human) activity, M1 antagonist secondary assay; AID 678; 1,700 tested, 0.9% active; shares compounds with M1 antag; fluorescence response (max-min) at 10 µM; CHO-mGluR4 calcium flux, Fluo-4 fluorescence, glutamate EC80; active compounds read low;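 active means fluorescence response below the plate's average for near-maximal glutamate wells, less 3 SD of those wells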;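 further: raw unnormalized fluorescence span taken in the window right after glutamate addition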
Starred values were filed as active, the others as inactive; nt = not tested or not shown. Rows were chosen to be rich in hits. Some 11% of all compounds tested hit in one or more screens of this group.

SMILES	M1 antag	M1 agonist	TNAP act DEA	S1P1 ag pot	D1 mod	S1P3 agonist	M1 antag conf	mGluR4 antag
CCCCn1c(O)c(C(C)=Nc2c(C)n(C)n(-c3ccccc3)c2=O)c(=O)[nH]c1=O	-8.36*	1.44	0.9	14.6	-0.0111	-0.8	326*	247
O=C(COc1ccccc1)N1CCN(C2CCCC2)CC1	-0.881	-0.251	1	-3.0	-0.421	-0.8	nt	nt
COC(=O)c1ccc(CN2CCN(Cc3ccccc3)CC2)cc1	-3.06*	0.48	0.8	-17.6	0.554	-1.1	428*	234
O=C1C2CCN(CC2)[C@@H]1Cc1ccc2ccccc2c1O	-4.56*	-0.616	0.9	2.2	-1.04	-3.4	91.6*	243
CCN(CC)CCCN=Cc1c(O)n(-c2cccc(C)c2C)c(=O)[nH]c1=O	-0.542	0.611	0.9	-5.5	-0.874	-1.7	nt	nt
CCN(CC)CCCN=Cc1c(O)n(-c2ccccc2F)c(=O)[nH]c1=O	-2.29*	-0.607	0.9	-12.0	0.855	0.1	635	207
C[N+]1(C)[C@@H]2CC[C@H]1CC(OC(=O)C(CO)c1ccccc1)C2 (some centres undefined)	-16.7*	-0.0048	0.9	4.9	0.664	-3.8	12*	200
COC(=O)C(O)(c1ccc2c(c1)CCCN2)C(F)(F)F (centres undefined)	-0.902	0.34	1	2.0	0.113	-0.3	nt	nt
CC1CCCCN1CC(=O)c1ccc2cc[nH]c2c1 (centres undefined)	0.0729	-0.235	0.9	-7.4	-0.317	-0.3	nt	nt
O=C1NC(=O)C(CCc2ccncc2)(C2CCCCC2)C(=O)N1	-4.59*	0.018	1	-18.3	-0.635	1.3	550*	185
Cc1c(N=Cc2c(O)n(Cc3ccco3)c(=O)[nH]c2=O)c(=O)n(-c2ccccc2)n1C	-1.59	-1.17	0.9	-7.5	nt	-1.8	nt	nt
CN1C(=O)C(Cc2cccc3ccccc23)C(=O)N(C)C1=O	0.164	0.308	0.9	-19.8	-0.00268	0.8	nt	nt
CCOC(=O)C1=C(C)N(C)C2(C)CC1c1ccccc1O2 (centres undefined)	-2.39*	0.859	0.9	-17.3	-0.873	-0.1	563	209
CCCCn1c(O)c(C=Nc2c(C)n(C)n(-c3ccccc3)c2=O)c(=O)[nH]c1=O	-2.52*	-0.341	0.9	-29.4	-0.00381	-0.3	511	209
CCCCSP1(=S)NCCCO1 (centres undefined)	-0.215	-0.922	0.9	10.0	nt	-3.0	nt	nt
CCCNS(=O)(=O)c1ccc(OCC(=O)N2CCN(Cc3ccccc3)CC2)cc1	-0.777	-0.00303	0.9	9.1	-0.0291	-0.3	nt	nt
CC1CN=C(Nc2ccccc2)S1 (centres undefined)	-0.172	-0.622	0.9	-15.9	nt	-1.8	nt	nt
O=C(CN1C2CCC1CC(O)(c1cccnc1)C2)Nc1ccc2c(c1)OCO2 (centres undefined)	-0.282	-0.82	0.8	4.5	-0.578	0.1	nt	nt
CCCCCn1c(=O)c(C(=O)Nc2ccncc2)c(O)c2ccccc21	0.0202	-0.324	0.9	-3.7	-0.123	0.6	nt	nt
CN1CCN(CCC(C#N)(c2ccccc2)c2ccccc2)CC1	-17*	0.0707	1	nt	nt	nt	16.2*	230
O=C(COc1ccc2ccccc2c1)N1CCN(C2CCN(Cc3ccccc3)CC2)CC1	-2.38*	-0.884	0.9	20.7	0.814	-5.2	530	252
O=C1NC(=O)N(C2CCCCC2)C(=O)C1C1c2ccccc2C(=O)N1Cc1ccccc1 (centres undefined)	0.33	0.58	1	11.8	0.286	-0.6	nt	nt
CCCCCCn1c(=O)c(C(=O)Nc2c(C)n(C)n(-c3ccccc3)c2=O)c(O)c2ccccc21	-8.01*	1.53	1	-7.6	-1.48	-0.4	167*	234
